From PubChem
Shown are actives, neighbours in structure and some others; about 3.1% of the full set was active somewhere.
KCNQ1 pot: potentiators or activators of human KCNQ1 potassium channel; P51787; CHO-K1 KCNQ1, thallium flux FluxOR fluorescence; hits give high values; B-score at 10 µM; 310,000 compounds, 0.35% hits; AID 2648;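 active = fluorescence ratio B-score, a plate-corrected score, at least three library SD, with initial intensity B-score within 5 SD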
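System: Stable KCNQ1 CHO-K1 line | Incubation: 90 min dye loading and 20 min compound exposure, both at room temperature | Measure: Ratio B score | Medium: Assay buffer for compound exposure, DMSO matched across wells | Compound dosing: Single-concentration screen | Probe or stimulus: K+/Tl+ depolarizing stimulus | Measured by: Kinetic FluxOR fluorescence, 10 s baseline plus 110 s post-stimulus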
KCNK9 inh: blocks the human KCNK9 two-pore domain potassium channel; B-score at 10 µM; 310,000 compounds, 1.2% hits; Q9NPC2; HEK293 KCNK9, FluxOR thallium flux fluorescence; hits give low values;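 active = ratio B-score over 3 SD below the library mean, with starting fluorescence within 5 SD of its mean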;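 also: negative B-score means less thallium flux so channel inhibition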
KCNK3 block: human KCNK3 channel inhibition, primary screen; B-score at 10 µM; 340,000 compounds, 0.84% hits; O14649; CHO-KCNK3 thallium flux, FluxOR fluorescence; hits give low values;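 active = B-score under library mean minus 4 SD, starting fluorescence ratio at most library mean plus 5 SD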;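 also: more negative B-score means stronger inhibition of thallium flux through KCNK3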
hERG protect: hERG (human) protection from proarrhythmic block; CHO-hERG, FluxOR thallium flux, dofetilide IC70 present; activation (rescue from dofetilide block), less the hit threshold, % at 10 µM; Q12809; 310,000 compounds, 0.51% hits;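 active = activation above the mean of controls blocked by dofetilide plus 5 SD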;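 also: thallium influx through hERG after potassium depolarization seen as dye fluorescence rise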
Target sequence (Q12809 whole entry, looked up): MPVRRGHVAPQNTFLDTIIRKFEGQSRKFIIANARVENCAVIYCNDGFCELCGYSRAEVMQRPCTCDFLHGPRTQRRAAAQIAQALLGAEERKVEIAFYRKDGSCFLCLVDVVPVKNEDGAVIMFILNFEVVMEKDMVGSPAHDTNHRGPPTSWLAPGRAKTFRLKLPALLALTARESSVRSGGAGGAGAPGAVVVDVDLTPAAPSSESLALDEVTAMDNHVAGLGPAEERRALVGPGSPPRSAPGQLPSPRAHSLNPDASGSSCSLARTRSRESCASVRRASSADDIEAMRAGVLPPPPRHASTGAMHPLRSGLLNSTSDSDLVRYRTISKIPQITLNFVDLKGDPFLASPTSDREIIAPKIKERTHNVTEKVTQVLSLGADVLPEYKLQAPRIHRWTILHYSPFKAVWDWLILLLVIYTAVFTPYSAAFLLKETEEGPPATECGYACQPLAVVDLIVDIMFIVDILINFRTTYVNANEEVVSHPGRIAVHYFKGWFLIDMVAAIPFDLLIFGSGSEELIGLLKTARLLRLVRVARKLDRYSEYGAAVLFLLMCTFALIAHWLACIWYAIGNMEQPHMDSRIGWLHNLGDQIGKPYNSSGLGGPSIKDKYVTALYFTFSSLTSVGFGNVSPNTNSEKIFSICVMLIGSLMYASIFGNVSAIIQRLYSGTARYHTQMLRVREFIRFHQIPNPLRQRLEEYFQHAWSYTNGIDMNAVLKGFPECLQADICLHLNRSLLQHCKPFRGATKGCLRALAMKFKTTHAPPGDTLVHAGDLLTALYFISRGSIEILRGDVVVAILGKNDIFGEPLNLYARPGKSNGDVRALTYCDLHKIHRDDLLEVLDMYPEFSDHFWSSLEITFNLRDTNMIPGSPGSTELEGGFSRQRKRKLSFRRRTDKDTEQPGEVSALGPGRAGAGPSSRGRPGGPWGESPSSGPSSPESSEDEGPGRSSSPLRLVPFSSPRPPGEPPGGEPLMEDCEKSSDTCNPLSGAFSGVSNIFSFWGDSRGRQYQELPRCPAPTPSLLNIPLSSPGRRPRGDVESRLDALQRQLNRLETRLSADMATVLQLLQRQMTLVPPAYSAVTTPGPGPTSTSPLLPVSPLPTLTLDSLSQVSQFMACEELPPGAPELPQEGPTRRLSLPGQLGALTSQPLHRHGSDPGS
KCNQ1 block: human KCNQ1 channel inhibition. P51787. CHO-K1 KCNQ1, FluxOR thallium flux fluorescence; hits give high values. B-score at 10 µM. 310,000 compounds, 1.3% hits;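 active = compounds whose thallium flux B-score, printed positive for inhibition, exceeds three library SD while starting fluorescence stays within three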;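 also: channel opened by potassium depolarization with thallium stimulus after 20 min compound exposure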
Hits are given with their value; - = inactive; . = no result given.

SMILES	KCNQ1 pot	KCNK9 inh	KCNK3 block	hERG protect	KCNQ1 block
COc1ccc(OC)c(CCNC(=O)Cn2sc3nc(C)cc(C)c3c2=O)c1	-	-	.	-	6
O=C(Nc1cccc(Cl)c1)N(CCN1CCOCC1)Cc1ccccc1F	-	-	-	-	-
CCOC(=O)c1ccc2c(c1)n(CC)c(/C=C/N(C)c1ccccc1)[n+]2CC	-	-	-	-	8
CC(=O)NC(c1ccccc1)c1nc2ccccc2[nH]1 (configuration not stated)	-	-	-10.7	-	-
CC(C)NC(=NCc1ccc(Cl)cc1Cl)Nc1ccccc1	-	-	-	-	6
CCOC(=O)C(Cc1ccccc1)NC(=O)CCCC(=O)c1ccccc1 (configuration not stated)	-	-	-	-	8
CC(C)(C)C(=O)NC(=S)NNC(=O)c1sc2ccccc2c1Cl	49	-	-	33.6	-
CCN(CC(=O)NCc1ccc(Cl)cc1)C(=O)COc1ccc(Cl)cc1Br	-	-	-	-	-
CC(=O)Nc1sc(C)c(C)c1C(=O)OCC(=O)N(C)c1c(N)n(Cc2ccccc2)c(=O)[nH]c1=O	-	-	-	-	-
Cc1nc(NC(=O)CSc2nnnn2Cc2ccccc2)sc1C	-	-	-	5.0	-
O=C(COC(=O)Cc1c(F)cccc1Cl)NC(=O)c1ccccc1	-	-	-	-	-
COc1ccccc1C(=O)C1CCCN(C(=O)c2ccco2)C1 (configuration not stated)	-	-	-	-	-
Cc1ccc(C(=O)Nc2nc3ccc(S(C)(=O)=O)cc3s2)o1	-	-	-	38.1	-
C[C@@]12C(=O)N(Cc3ccccc3)CC(=O)N1[C@H]1c3ccccc3OC[C@@H]1[C@@H]2c1ccccc1	.	.	-	.	.
O=C(O)CN1C(=O)/C(=C\c2cc(Br)ccc2OCc2ccc(Cl)cc2)SC1=S	-	-	-	-	-
CN(C)CCCNS(=O)(=O)c1ccc(N2CCC(c3ccc(Cl)cc3)=N2)cc1	-	-11.4	.	8.7	9
CCOC(=O)c1c(NC(=O)CSc2nnnn2C)sc(C)c1C	-	-	-	-	-
O=C(NC12CC3CC(CC(C3)C1)C2)N(Cc1ccccc1)Cc1ccncc1	-	-	-	-	6
O=C(Nc1cccnc1)c1ccc(COc2cc(Cl)ccc2Cl)o1	-	-	-	25.7	-
CC1CCN(c2ccccc2NC(=O)c2ccc(F)cc2)CC1	-	-6.8	-	-	-
C=C(C)Cn1c(SCC#N)nc2ccccc2c1=O	-	-	-	-	-
O=C(c1ccco1)N1CCCC(N2CCN(c3ccccc3F)CC2)C1 (configuration not stated)	-	-	-	-	-
O=C(CN1CCN(c2cccc(C(F)(F)F)c2)CC1)N(C1CCCC1)C1CCS(=O)(=O)C1 (configuration not stated)	.	.	-8.7	.	.
CCCCOP(=O)(OCCCC)C(Nc1ccc(C(=O)OCC)cc1)c1ccncc1 (configuration not stated)	-	-	-	-	6
Cc1ccccc1OC(=O)n1c(=S)oc2cc(Cl)ccc21	10	-	-	-	-
SMILES	KCNQ1 pot	KCNK9 inh	KCNK3 block	hERG protect	KCNQ1 block
N#Cc1c(SCC(=O)O)nc(N2CCCCC2)c2c1CCCC2	-	-	-	-	-
Cc1cc(NC(=O)Nc2ccccc2[N+](=O)[O-])n(C)n1	-	-	-	-	-
CCCCn1c(=O)n(Cc2cccc(F)c2)c(=O)c2c1ncn2Cc1ccco1	-	-	-10	-	-
Cc1ccc(NNC(=O)Nc2ccc(Cl)cc2)nn1	-	-	-	-	-
CC(C)Cc1ccc(C(C)C(N)=NCCc2ccccc2)cc1 (configuration not stated)	-	-	-	-	9
Cc1nc(N2CCOCC2)c2c(C)c(C(=O)Nc3ccccc3C(F)(F)F)sc2n1	-	-	-	-	-
CCN1CCCC1CNC(=O)c1cc(COc2ccc(C)c(C)c2)on1 (configuration not stated)	-	-	-	-	-
COc1ccc(-c2csc(C3=C(O)CN(CCCN4CCCC4=O)C3=N)n2)cc1OC	-	-	-	-	-
CC(C)C(OC(=O)c1cccc(S(=O)(=O)NCC(F)(F)F)c1)C(=O)NC(N)=O (configuration not stated)	-	-	-	-	-
O=C(NC1CCCC1)C(=O)N(Cc1cccnc1)C(C(=O)NCC1CCCO1)c1ccco1 (configuration not stated)	-	-	-	-	-
COc1cccc2c1C(=O)c1c(O)c3c(c(O)c1C2=O)C[C@@](O)(C(C)=O)C[C@@H]3O[C@H]1C[C@H](N)[C@H](O)[C@H](C)O1	.	.	-	.	.
CCc1nnc(NC(=O)CCC(=O)N2CCN(C3CCCCC3)CC2)s1	13	-	-	-	-
COc1ccc(NC(=O)N2CCC(c3nc(-c4cccs4)no3)CC2)cc1	-	-	-	-	-
COc1cccc(C(=O)NCCS(=O)(=O)N2CCC(C)CC2)c1	-	-	-	-	-
O=C(CSc1nc(=O)n2ccccc2n1)NCc1ccccc1	8	-	-	-	-
CCOc1ccc(S(=O)(=O)N2CCC(C(=O)NCc3ccncc3)CC2)cc1Cl	-	-	-	-	-
O=C(CCNc1cccc(F)c1)c1cccc([N+](=O)[O-])c1	-	-	-	-	8
COc1ccc(OC)c(CCNC(=O)CN2C(=O)COc3ccc(S(=O)(=O)N4CCOCC4)cc32)c1	-	-	-	-	-
CC(C)CC(NC(=O)c1ccc(Cl)cc1)C(=O)OCC(=O)c1ccc2c(c1)NC(=O)CO2 (configuration not stated)	13	-	-	-	-
O=C(Nc1ccccc1-c1nnc(SCc2ccc(Cl)cc2Cl)o1)c1ccccc1	-	-	-	-	-
COc1ccc(N2C(=O)/C(=C\c3ccco3)N=C2SCC(=O)N(C(C)C)C(C)C)cc1Cl	-	-	-	-	-
Cc1ccc(-n2ncc3c2CCCC3NC(=O)c2csnn2)cc1C (configuration not stated)	-	-	-	19	-
COc1ccc(N)c2c1C(=O)c1ccccc1C2=O	-	-	-	-	-
N#Cc1c(NC(=O)CSc2n[nH]c(Cc3ccccc3)n2)oc(-c2ccccc2)c1-c1ccccc1	-	-	-	-	9
Cc1ccc(-c2csc(NC(=O)CSc3nc(C)cc(=O)[nH]3)n2)cc1	-	-	.	-	-
NNc1nc(Nc2ccc([N+](=O)[O-])cc2)nc(N2CCCCCC2)n1	-	-	-	-	6
CCCC(=O)c1ccc(-c2ccccc2)cc1	-	-7.4	-	-	-
O=C(C[n+]1ccccc1)N/N=C/c1ccc(Cl)c(Cl)c1	-	-	-	5.2	-
CCCCNC(=O)/C(C#N)=c1\s/c(=C\c2ccccc2OC(F)F)c(=O)n1CCCOC	-	-	-	-	7
